Source: ChEMBL document CHEMBL1121556, “Structure-activity relationships in a series of newly synthesized 1-amino-substituted ellipticine derivatives” (J Med Chem, 1980)

How the values were obtained:
Mus musculus [1] = assay: In vivo antitumor activity on L1210 leukemia cells at the dose 15 mg/kg administered intraperitoneally estimated as range of deaths; type: functional; details: route intraperitoneal
[2] = system: Friend leukemia cells (Mus musculus); assay: In vitro concentration required for growth inhibition of murine Friend leukemia cell; details: read-out: ID50 (the source's name)
Nucleic Acid [3] = assay: Apparent association constant towards DNA at concentration of 10e-7/M; type: nucleic-acid assay; details: Bos taurus
Summary of the method: (§1)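 Association constants for DNA binding were derived from absorption changes of calf thymus DNA at 6 × 10^-7 M, expressed as mononucleotide concentration. The buffer was 50 mM Tris-HCl, pH 7.4, with 0.1 M NaCl.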

Nucleic Acid [4] = assay: B app constant towards DNA; type: nucleic-acid assay; details: Bos taurus; summary of the method: as §1
Mus musculus [5] = assay: In vivo acute toxicity (lethal dose) against mice by intravenous administration; type: organism-based
Summary of the method: (§2)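 Mice (ICFW, C3H or B6D2 F1; 6-8 weeks; 22-24 g) in five groups of six. Drug dissolved in acidified saline (equimolar acetic acid) and given as a single ip or iv dose of 2, 5, 10, 25 or 50 mg/kg. Mortality observed over 30 days to set the lethal dose (LD100) and the highest nonlethal dose (LD0).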

Mus musculus [6] = assay: In vivo acute toxicity (nonlethal dose) against mice by intraperitoneal administration; type: organism-based; details: ip; summary of the method: as §2
Mus musculus [7] = assay: In vivo evaluation for the antitumor activity on L1210 leukemia cells at the dose 15 mg/kg administered intraperitoneally estimated as Mean survival time; type: functional; details: route intraperitoneal
Mus musculus [8] = assay: In Vivo antitumor activity on grafted tumor friend cells at the dose 20 mg/kg and decrease in intravenous 10 e 6 cells and median survival time; type: functional
Summary of the method: (§3)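 Friend tumor cells, 10^6, injected iv into syngeneic mice. Mice randomized in groups of 16. Drug dissolved in acidified saline (equimolar acetic acid) and given as a single iv dose 3 days after inoculation. Median survival time recorded. %ILS = (treated median survival − control median survival)/control median survival × 100.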

Mus musculus [9] = assay: In vivo acute toxicity (lethal dose) against mice by intraperitoneal administration; type: organism-based; details: ip; summary of the method: as §2
Mus musculus [10] = assay: In vivo acute toxicity (nonlethal dose) against mice by intravenous administration; type: organism-based; summary of the method: as §2
Mus musculus [11] = assay: In Vivo evaluation for the antitumor activity on grafted tumor friend cells at the dose 20 mg/kg and Increase in the life span was determined; type: functional; summary of the method: as §3
Mus musculus [12] = assay: In vivo evaluation for the antitumor activity on L1210 leukemia cells at the dose 15 mg/kg administered intraperitoneally estimated as increase in life span; type: functional; details: L1210, ip, route intraperitoneal
Mus musculus [13] = assay: In Vivo evaluation for the antitumor activity on grafted tumor friend cells at the dose 2.5 mg/kg and Increase in the life span; type: functional; summary of the method: as §3
Mus musculus [14] = assay: In vivo evaluation for the antitumor activity on L1210 leukemia cells at the dose 2.5 mg/kg administered intraperitoneally 1 day after 10 e5 L1210 leukemia cells and Mean survival time; type: functional; details: route intraperitoneal
Mus musculus [15] = assay: In vivo antitumor activity on L1210 leukemia cells at the dose 2.5 mg/kg administered intraperitoneally 1 day after 10 e5 L1210 leukemia cells and range of deaths; type: functional; details: route intraperitoneal
Mus musculus [16] = assay: In vivo evaluation for the antitumor activity on L1210 leukemia cells at the dose 2.5 mg/kg administered intraperitoneally 1 day after 10 e5 L1210 leukemia cells and increase in life span; type: functional; details: L1210, ip, 24 h, route intraperitoneal
Mus musculus [17] = assay: In Vivo antitumor activity on grafted tumor friend cells at the dose 2.5 mg/kg and decrease in intravenous 10 e 6 cells and median survival time; type: functional; summary of the method: as §3
Mus musculus [18] = assay: In vivo evaluation of antitumor activity on L1210 leukemia cells at the dose 15 mg/kg administered intraperitoneally 1 day after 10 e5 L1210 leukemia cells and Mean survival time; type: functional; details: route intraperitoneal
Mus musculus [19] = assay: In vivo antitumor activity on L1210 leukemia cells at the dose 15 mg/kg administered intraperitoneally 1 day after 10 e5 L1210 leukemia cells and range of deaths; type: functional; details: route intraperitoneal
Mus musculus [20] = assay: In vivo evaluation of antitumor activity on L1210 leukemia cells at the dose 15 mg/kg administered intraperitoneally 1 day after 10 e5 L1210 leukemia cells and increase in life span; type: functional; details: L1210, ip, 24 h, route intraperitoneal
Nucleic Acid [21] = assay: Apparent association constant towards DNA at concentration of 10e-7/M.; type: nucleic-acid assay; details: Bos taurus; summary of the method: as §1
Nucleic Acid [22] = assay: Apparent association constant towards DNA at concentration of […].; type: nucleic-acid assay; details: Bos taurus; summary of the method: as §1

Question: CCN(CC)CCCNc1nccc2c(C)c3[nH]c4ccc(OC)cc4c3c(C)c12 [RETELLIPTINE] was tested. Which Range of deaths (Mus musculus [1]) did it give?
Answer: 35 days

Question: What about the IC50 [2] of the same molecule?
Answer: 300 nM

Question: What about the K app (Nucleic Acid [3]) of the same molecule?
Answer: 3.15e+07 M⁻¹

Question: What about the Bapp (Nucleic Acid [4]) of the same molecule?
Answer: 0.16

Question: And the LD100 (Mus musculus [5])?
Answer: 60 mg/kg

Question: And the LD0 (Mus musculus [6])?
Answer: 15 mg/kg

Question: What about the MST (Mus musculus [7]) of the same molecule?
Answer: 25 days

Question: What about the MST (Mus musculus [8]) of the same molecule?
Answer: 10.6 days

Question: What about the LD100 (Mus musculus [9]) of the same molecule?
Answer: 60 mg/kg

Question: And the LD0 (Mus musculus [10])?
Answer: 20 mg/kg

Question: What about the ILS at 20 mg/kg (Mus musculus [11]) of the same molecule?
Answer: 24.7%

Question: What about the ILS at 15 mg/kg (Mus musculus [12]) of the same molecule?
Answer: 134%

Question: Which IC50 [2] does the source give for CCN(CC)CCCNc1nccc2c(C)c3[nH]c4ccc(OCc5ccccc5)cc4c3cc12 here?
Answer: 2000 nM

Question: CCN(CC)CCCNc1nccc2c(C)c3[nH]c4ccc(O)cc4c3c(C)c12 was tested. Which IC50 [2] did it give?
Answer: 30 nM

Question: What about the K app (Nucleic Acid [3]) of the same molecule?
Answer: 2e+07 M⁻¹

Question: What about the Bapp (Nucleic Acid [4]) of the same molecule?
Answer: 0.16

Question: What about the ILS at 2.5 mg/kg (Mus musculus [13]) of the same molecule?
Answer: 34.1%

Question: And the LD100 (Mus musculus [5])?
Answer: 7 mg/kg

Question: What about the LD0 (Mus musculus [6]) of the same molecule?
Answer: 2.5 mg/kg

Question: And the MST (Mus musculus [14])?
Answer: 16.4 days

Question: And the Range of deaths (Mus musculus [15])?
Answer: 19 days

Question: And the ILS at 2.5 mg/kg (Mus musculus [16])?
Answer: 57.1%

Question: And the LD100 (Mus musculus [9])?
Answer: 7 mg/kg

Question: What about the LD0 (Mus musculus [10]) of the same molecule?
Answer: 2 mg/kg

Question: And the MST (Mus musculus [17])?
Answer: 11.4 days

Question: COc1ccc2[nH]c3c(C)c4ccnc(Nc5ccc(NS(C)(=O)=O)cc5)c4cc3c2c1 was tested. Which IC50 [2] did it give?
Answer: 2000 nM

Question: What does the source list for COc1ccc2[nH]c3c(C)c4ccnc(NCCN(C)C)c4cc3c2c1?
Answer: IC50 [2]: 800 nM; K app (Nucleic Acid [3]): 2.8e+07 M⁻¹; Bapp (Nucleic Acid [4]): 0.11

Question: Cc1c2ccnc(NCCCN)c2cc2c1[nH]c1ccc(OCc3ccccc3)cc12 was tested. Which IC50 [2] did it give?
Answer: 300 nM

Question: For COc1ccc2[nH]c3c(C)c4ccnc(NCCCN(C)C)c4c(C)c3c2c1, which IC50 [2] is on record?
Answer: 300 nM

Question: And the MST (Mus musculus [18])?
Answer: 15.3 days

Question: And the Range of deaths (Mus musculus [19])?
Answer: 18 days

Question: And the LD0 (Mus musculus [6])?
Answer: 15 mg/kg

Question: What about the ILS at 15 mg/kg (Mus musculus [20]) of the same molecule?
Answer: 33.3%

Question: And the LD100 (Mus musculus [9])?
Answer: 30 mg/kg

Question: With CCN(CCCN)CCCNc1nccc2c(C)c3[nH]c4ccc(OC)cc4c3cc12 as the molecule, how does the IC50 [2] read?
Answer: 200 nM

Question: What about the LD0 (Mus musculus [6]) of the same molecule?
Answer: 5 mg/kg

Question: What about the LD100 (Mus musculus [9]) of the same molecule?
Answer: 15 mg/kg

Question: What does the source list for COc1ccc2[nH]c3c(C)c4ccnc(NCCCCCN)c4cc3c2c1?
Answer: IC50 [2]: 500 nM; Bapp (Nucleic Acid [4]): 0.15; K app (Nucleic Acid [21]): 4.5e+07 M⁻¹

Question: What does the source list for COc1ccc2[nH]c3c(C)c4ccnc(NCCCN(C)C)c4cc3c2c1?
Answer: IC50 [2]: 1000 nM; Bapp (Nucleic Acid [4]): 0.09; K app (Nucleic Acid [22]): 3.15e+07 M⁻¹

Question: How did the IC50 [2] turn out when COc1ccc2[nH]c3c(C)c4ccnc(NCCCCN)c4cc3c2c1 was run?
Answer: 5000 nM

Question: What about the Bapp (Nucleic Acid [4]) of the same molecule?
Answer: 0.13

Question: And the K app (Nucleic Acid [21])?
Answer: 4e+07 M⁻¹

Question: Which results are given for CCN(CC)CCCC(C)Nc1nccc2c(C)c3[nH]c4ccc(OC)cc4c3cc12 (stereo not given)?
Answer: IC50 [2]: 500 nM; MST (Mus musculus [18]): 12.5 days; Range of deaths (Mus musculus [19]): 14 days; LD0 (Mus musculus [6]): 1.5 mg/kg; ILS at 15 mg/kg (Mus musculus [20]): 8.7%; LD100 (Mus musculus [9]): 30 mg/kg

Question: Which IC50 [2] does the source give for COc1ccc2[nH]c3c(C)c4ccnc(NCCCn5ccnc5)c4cc3c2c1 here?
Answer: 500 nM
